Assays:
Leishmania major = test: Cytotoxicity against cloned virulent Leishmania major promastigotes MHOM/IL/81/FE/BN1 after 48 hrs; assay type: organism-based
How it was run: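 L. major promastigotes grown on blood agar at 26°C, 5% CO2, then washed in PBS and suspended at 1 × 10^8 cells/ml in complete Click RPMI 1640 (10% FCS, glutamine, HEPES pH 7.2, antibiotics, 2-mercaptoethanol), no phenol red. Exposed to increasing compound concentrations 24 h at 26°C, then Alamar Blue added. OD read 540/630 nm; 48 h OD versus untreated (100% growth) gave IC50 by linear interpolation. Duplicate wells, ≥2 experiments; DMSO ≤1% final.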

Mus musculus [1] = species on record: Mus musculus; test: Cytotoxicity against J774.1 macrophages after 48 hrs; settings: J774.1, 48 h
How it was run: (§1)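 J774.1 cells, BALB/c peritoneal exudate cells (erythrocytes lysed in 10 mM NH4Cl), or BMDC (day-10 nonadherent cells from GM-CSF 200 U/ml cultures) were plated at 2 × 10^6 cells/ml in complete RPMI without phenol red. Cells were exposed to increasing concentrations for 24 h at 37°C in 5% CO2, then Alamar Blue was added. IC50 was taken by linear interpolation from the 48 h OD. Duplicate wells, at least two experiments.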

[2] = Cytotoxicity index, IC50 for J774.1 macrophages over IC50 for Leishmania major promastigotes; settings: mouse; for selectivity ratio: J774.1 macrophages, read-out: Ratio IC50
How it was run: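 Index is J774.1 IC50 divided by promastigote IC50, with both assays run in parallel. Promastigotes were incubated 24 h at 26°C with rising concentrations, and J774.1 cells 24 h at 37°C. Alamar Blue was then added. OD at 540/630 nm was read, and IC50 was interpolated linearly from the 48 h readings, with drug-free wells set as 100% growth.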

Mus musculus [3] = species on record: Mus musculus; test: Cytotoxicity against BALB/c mouse peritoneal macrophages by Alamar blue method; assay type: functional; how it was run: as §1
[4] = Cytotoxicity against BALB/c mouse bone-marrow derived dendritic cells by Alamar blue method; assay type: cell-based; settings: Dendritic cell; how it was run: as §1
NIH3T3 = test: Cytotoxicity against mouse embryo NIH3T3 cells by Alamar blue method; assay type: cell-based
How it was run: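 NIH 3T3 fibroblasts were grown on gelatin and suspended at 2 × 10^6 cells/ml in DMEM. They were exposed to rising compound concentrations for 24 h at 37°C in 5% CO2, then Alamar Blue was added. IC50 was derived by linear interpolation of the 48 h OD. Duplicate wells per concentration; at least two experiments.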

Row | Structure (SMILES) | IC50 (Leishmania major) [µM] | IC50 (Mus musculus [1]) [µM] | selectivity ratio [2] | IC50 (Mus musculus [3]) [µM] | IC50 [4] [µM] | Ratio IC50 [2] | IC50 (NIH3T3) [µM]
1 | COc1ccc(-c2ccc3cc(C)nc(C)c3c2O)c2cc(C)cc(OC)c12 [DIONCOPHYLLEINE D] | > 100 | > 100 |  |  |  |  | 
2 | COc1c2c(cc(O)c1-c1c(C)cc3cccc(OC)c3c1O)C[C@H](C)N=C2C [ANCISTROHEYNINE B] | 33 | 29.9 | < 1 |  |  |  | 
3 | COc1cc(CO)c(-c2ccc3c(c2O)[C@@H](C)N[C@H](C)C3)c2cccc(O)c12 [DIONCOPELTINE A] | > 100 | > 100 |  |  |  |  | 
4 | COc1cc(C)c(-c2ccc(O)c3c2C[C@@H](C)N[C@@H]3C)c2cccc(O)c12 [DIONCOPHYLLINE C] | 36.5 | 32.8 | < 1 |  |  |  | 
5 | COc1cc2c(c(OC)c1)C(C)=[N+](c1ccc(OC)c3c(OC)cc(C)cc13)[C@@H](C)C2 [ANCISANCISTROCLADINIUM A] | 4.9 | 31.8 | 6.48 | 41.7 | 36 |  | 
6 | COc1cc(OC)c2c(C)[n+](-c3ccccc3)c(C)cc2c1.[Cl-] | 47 | 43.7 |  |  |  | < 1 | 
7 | COc1cc(OC)c2c(C)[n+](-c3ccccc3)c(C)cc2c1.[O-][Cl+3]([O-])([O-])[O-] | 26.6 | 39.2 | 1.47 |  |  |  | 
8 | COc1cc(OC)c2c(C)[n+](-c3cccc4ccccc34)c(C)cc2c1.[O-][Cl+3]([O-])([O-])[O-] | 2.91 | 10.2 | 3.48 | 15.5 | 27.4 |  | 15
9 | COc1cc2c(c(OC)c1)C(C)=[N+](c1ccc3cc(C)cc(OC)c3c1O)[C@@H](C)C2 [ANCISTROCLADINIUM B] | 1.24 | 11.2 | 9.04 | 16.9 | 20.1 |  | 10.6
10 | COc1cccc2c(-c3ccc4c(c3O)[C@@H](C)N[C@H](C)C4)c(C)cc(OC)c12 [DIONCOPHYLLINE A] | 47 |  |  |  |  |  | 
11 | COc1cc2c(c(OC)c1-c1c(C)cc3cccc(OC)c3c1O)C(C)=N[C@@H](C)C2 [ANCISTROCLADIDINE] | > 100 | > 100 |  |  |  |  | 
12 | COc1cc(OC)c(-c2ccc(OC)c3c(OC)cc(C)cc23)c2c1C(C)=N[C@@H](C)C2 [ANCISTROEALAINE A] | > 100 | > 100 |  |  |  |  | 
13 | COc1cc(C)c(-c2ccc3cc(C)nc(C)c3c2O)c2cccc(O)c12 [ENT-DIONCOPHYLLEINE A] | 32.3 |  |  |  |  |  | 
